Source: ChEMBL document CHEMBL3351516, “Efficient synthesis of eudistomin U and evaluation of its cytotoxicity” (Bioorg Med Chem Lett, 2014)
Values after ≈ are worked out from the molar mass of the structure shown.

Assays:
Escherichia coli = assay: Antibacterial activity against Escherichia coli measured after overnight incubation by spectrophotometry; type: functional, organism-based
Outline: (§1)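 Bacteria were grown overnight at 37 °C in Luria broth, subcultured to OD 0.1 and grown 2 h more. Culture was added to cuvettes holding 0.1–300 µM test agent (0.3% DMSO). Controls were DMSO and streptomycin: 0.500 µg/mL for P. aeruginosa, 0.0625 µg/mL for the others. Shaken at 37 °C with OD read every 2.5 h in duplicate to about 7.5 h. IC50 from sigmoidal fit, mean of three trials.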

Pseudomonas aeruginosa = assay: Antibacterial activity against Pseudomonas aeruginosa measured after overnight incubation by spectrophotometry; type: functional, organism-based; outline: as §1
Candida albicans = assay: Antibacterial activity against Candida albicans measured every 2.5 hrs by spectrophotometry; type: functional, organism-based
Outline: (§2)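 Yeasts were grown overnight at 30 °C: S. cerevisiae in synthetic dextrose medium, C. albicans wild-type diploid in WYPD with glucose. Subcultured to OD 0.1 and grown 2 h. Exposed to 0.1–300 µM (0.3% DMSO), with DMSO and caspofungin 1 µg/mL controls. Shaken at 30 °C, OD read every 2.5 h in duplicate to about 7.5 h. Sigmoidal-fit IC50, mean of three trials.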

[1] = Cytotoxicity against human Caov3 cells after 24 hrs by MTT assay; type: functional, cell-based; conditions: Caov-3, 24 h
Outline: (§3)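 Cells were grown 72 h in DMEM/F12 with penicillin, streptomycin and L-glutamate, trypsinized and counted. Plated at 10,000 cells/well in IMDM, held 24 h at 37 °C, 5% CO₂, then treated 24 h with 0.1–300 µM (0.1% DMSO); DMSO control row. MTT (5 mg/mL in PBS, 20 µL/well) for 2 h, dissolved in DMSO, A490. Sigmoidal-fit IC50 from percent survival.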

Saccharomyces cerevisiae = assay: Antibacterial activity against Saccharomyces cerevisiae measured every 2.5 hrs by spectrophotometry; type: functional, organism-based; outline: as §2
P388 = assay: Growth inhibition of mouse P388 cells at 10 uM; type: functional; conditions: read-out: GI
Staphylococcus aureus = assay: Antibacterial activity against Staphylococcus aureus measured after overnight incubation by spectrophotometry; type: functional, organism-based; outline: as §1
[2] = Cytotoxicity against human WM266.4 cells after 24 hrs by MTT assay; type: functional, cell-based; conditions: WM 266-4, 24 h; outline: as §3
[3] = Cytotoxicity against human C19 cells after 24 hrs by MTT assay; type: functional, cell-based; conditions: C19, 24 h
Outline: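 Thawed C-19 leukemia cells were grown 48 h in IMDM with penicillin, streptomycin and L-glutamate at 37 °C, 5% CO₂. Plated at 10,000 cells/well in IMDM, held 24 h, then treated 24 h with 0.1–300 µM (0.1% DMSO); DMSO control row. MTT (5 mg/mL in PBS, 20 µL/well) for 2 h, dissolved in DMSO, A490. IC50 from sigmoidal fit of percent survival.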

[4] = system: Mycolicibacterium smegmatis; assay: Antibacterial activity against Mycobacterium smegmatis measured every 2.5 hrs by spectrophotometry; type: functional, organism-based
Outline: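 M. smegmatis MC²155 was grown 48 h at 37 °C with shaking in 7H9 complete medium with Tween, diluted 1:1000 and grown overnight. It was then subcultured to OD 0.1 and grown 2 h. Exposed to 0.1–300 µM (0.3% DMSO), with DMSO and streptomycin 0.250 µg/mL controls. Shaken at 37 °C, OD read every 2.5 h in duplicate to about 7.5 h. Sigmoidal-fit IC50, mean of three trials.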

Streptococcus pyogenes = assay: Antibacterial activity against Streptococcus pyogenes measured after overnight incubation by spectrophotometry; type: functional, organism-based; outline: as §1

IC50 (Escherichia coli): 12.3 µg/mL (≈ 43.4 µM)
IC50 (Pseudomonas aeruginosa): 27.7 µg/mL (≈ 97.8 µM)
IC50 (Candida albicans): > 30 µg/mL
IC50 (Saccharomyces cerevisiae): > 300 µg/mL
IC50 (Staphylococcus aureus): 6.4 µg/mL (≈ 22.6 µM)
IC50 [4]: 3.6 µg/mL (≈ 12.7 µM)
IC50 (Streptococcus pyogenes): 3.4 µg/mL (≈ 12 µM)
SMILES: c1ccc2c(-c3nccc4c3[nH]c3ccccc34)c[nH]c2c1
IC50 [1]: 24.9 µg/mL (≈ 87.9 µM)
inhibition of growth at 10 µM (P388): 38%
IC50 [2]: 27.5 µg/mL (≈ 97.1 µM)
IC50 [3]: 15.6 µg/mL (≈ 55.1 µM)
